Test results as given in ChEMBL document CHEMBL4689842, “EUbOPEN Chemogenomics Library wave 1” (2021).

What was measured:
HEK-293T = experiment: Multiplex assay against HEK293T; type: toxicity, cell-based; conditions: human;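 as to Population Tubulin-Different-Phenotype (%): share of the cells with healthy nuclei that show this phenotype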
Outline: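 Live cells carried four stains from seeding: Hoechst33342, BioTracker Green Microtubule Cytoskeleton Dye, MitoTracker Red and Annexin V Alexa Fluor 680. They were imaged on a CQ1 microscope at 37°C and 5% CO2 after compound addition. Using CellPathfinder machine-learning gating, cells were split into Hoechst high-intensity objects or normal cells, normal cells into healthy, pyknosed or fragmented nuclei, and pyknosed cells into mitotic or apoptotic; tubulin, mitochondrial-mass and membrane-permeability phenotypes are per cents of healthy-nucleus cells.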

Fibroblast = experiment: Incucyte cell viability with human fibroblast; type: toxicity, cell-based; conditions: 10 µM, compound concentration 10 uM; also: filed as whole numbers so only -1 and 0 and 1 occur
[1] = 12 h, 1 µM, compound concentration 1 uM, replicate 1
[2] = 12 h, 1 µM, compound concentration 1 uM, replicate 2
[3] = 12 h, 10 µM, compound concentration 10 uM, replicate 1
[4] = 12 h, 10 µM, compound concentration 10 uM, replicate 2
[5] = 24 h, 1 µM, compound concentration 1 uM, replicate 1
[6] = 24 h, 1 µM, compound concentration 1 uM, replicate 2
[7] = 24 h, 10 µM, compound concentration 10 uM, replicate 1
[8] = 24 h, 10 µM, compound concentration 10 uM, replicate 2
[9] = 48 h, 1 µM, compound concentration 1 uM, replicate 1
[10] = 48 h, 1 µM, compound concentration 1 uM, replicate 2
[11] = 48 h, 10 µM, compound concentration 10 uM, replicate 1
[12] = 48 h, 10 µM, compound concentration 10 uM, replicate 2

CNc1oc(-c2cccc3ccccc23)nc1C#N
Population Apoptotic (%) (HEK-293T; [1]): 59% | Population Fragmented Nuclei (%) (HEK-293T; [1]): 14% | Population Healthy Nuclei (%) (HEK-293T; [1]): 60% | Population Hoechst High Intensity Objects (%) (HEK-293T; [1]): 30% | Population Membrane Permeable-Phenotype (%) (HEK-293T; [1]): 3% | Population Mitochondria Different-Phenotype (%) (HEK-293T; [1]): 62% | Population Mitotic Cells (%) (HEK-293T; [1]): 40% | Population Normal (%) (HEK-293T; [1]): 69% | Population Pyknosed Nuclei (%) (HEK-293T; [1]): 25% | Population Tubulin-Different-Phenotype (%) (HEK-293T; [1]): 31% | Total Cell Count (HEK-293T; [1]): 276 | Population Apoptotic (%) (HEK-293T; [2]): 14% | Population Fragmented Nuclei (%) (HEK-293T; [2]): 8% | Population Healthy Nuclei (%) (HEK-293T; [2]): 61% | Population Hoechst High Intensity Objects (%) (HEK-293T; [2]): 11% | Population Membrane Permeable-Phenotype (%) (HEK-293T; [2]): 8% | Population Mitochondria Different-Phenotype (%) (HEK-293T; [2]): 16% | Population Mitotic Cells (%) (HEK-293T; [2]): 85% | Population Normal (%) (HEK-293T; [2]): 88% | Population Pyknosed Nuclei (%) (HEK-293T; [2]): 29% | Population Tubulin-Different-Phenotype (%) (HEK-293T; [2]): 12% | Total Cell Count (HEK-293T; [2]): 270 | Population Apoptotic (%) (HEK-293T; [3]): 41% | Population Fragmented Nuclei (%) (HEK-293T; [3]): 83% | Population Healthy Nuclei (%) (HEK-293T; [3]): 15% | Population Hoechst High Intensity Objects (%) (HEK-293T; [3]): 41% | Population Membrane Permeable-Phenotype (%) (HEK-293T; [3]): 0% | Population Mitochondria Different-Phenotype (%) (HEK-293T; [3]): 1% | Population Mitotic Cells (%) (HEK-293T; [3]): 58% | Population Normal (%) (HEK-293T; [3]): 58% | Population Pyknosed Nuclei (%) (HEK-293T; [3]): 1% | Population Tubulin-Different-Phenotype (%) (HEK-293T; [3]): 0% | Total Cell Count (HEK-293T; [3]): 2858 | Population Apoptotic (%) (HEK-293T; [4]): 25% | Population Fragmented Nuclei (%) (HEK-293T; [4]): 86% | Population Healthy Nuclei (%) (HEK-293T; [4]): 12% | Population Hoechst High Intensity Objects (%) (HEK-293T; [4]): 47% | Population Membrane Permeable-Phenotype (%) (HEK-293T; [4]): 4% | Population Mitochondria Different-Phenotype (%) (HEK-293T; [4]): 2% | Population Mitotic Cells (%) (HEK-293T; [4]): 75% | Population Normal (%) (HEK-293T; [4]): 52% | Population Pyknosed Nuclei (%) (HEK-293T; [4]): 0% | Population Tubulin-Different-Phenotype (%) (HEK-293T; [4]): 1% | Total Cell Count (HEK-293T; [4]): 2861 | Population Apoptotic (%) (HEK-293T; [5]): 38% | Population Fragmented Nuclei (%) (HEK-293T; [5]): 17% | Population Healthy Nuclei (%) (HEK-293T; [5]): 64% | Population Hoechst High Intensity Objects (%) (HEK-293T; [5]): 29% | Population Membrane Permeable-Phenotype (%) (HEK-293T; [5]): 6% | Population Mitochondria Different-Phenotype (%) (HEK-293T; [5]): 41% | Population Mitotic Cells (%) (HEK-293T; [5]): 61% | Population Normal (%) (HEK-293T; [5]): 70% | Population Pyknosed Nuclei (%) (HEK-293T; [5]): 17% | Population Tubulin-Different-Phenotype (%) (HEK-293T; [5]): 25% | Total Cell Count (HEK-293T; [5]): 325 | Population Apoptotic (%) (HEK-293T; [6]): 32% | Population Fragmented Nuclei (%) (HEK-293T; [6]): 6% | Population Healthy Nuclei (%) (HEK-293T; [6]): 79% | Population Hoechst High Intensity Objects (%) (HEK-293T; [6]): 14% | Population Membrane Permeable-Phenotype (%) (HEK-293T; [6]): 15% | Population Mitochondria Different-Phenotype (%) (HEK-293T; [6]): 8% | Population Mitotic Cells (%) (HEK-293T; [6]): 67% | Population Normal (%) (HEK-293T; [6]): 85% | Population Pyknosed Nuclei (%) (HEK-293T; [6]): 13% | Population Tubulin-Different-Phenotype (%) (HEK-293T; [6]): 26% | Total Cell Count (HEK-293T; [6]): 316 | Population Apoptotic (%) (HEK-293T; [7]): 15% | Population Fragmented Nuclei (%) (HEK-293T; [7]): 83% | Population Healthy Nuclei (%) (HEK-293T; [7]): 15% | Population Hoechst High Intensity Objects (%) (HEK-293T; [7]): 40% | Population Membrane Permeable-Phenotype (%) (HEK-293T; [7]): 0% | Population Mitotic Cells (%) (HEK-293T; [7]): 84% | Population Normal (%) (HEK-293T; [7]): 59% | Population Pyknosed Nuclei (%) (HEK-293T; [7]): 0% | Population Tubulin-Different-Phenotype (%) (HEK-293T; [7]): 0% | Total Cell Count (HEK-293T; [7]): 2556 | Population Apoptotic (%) (HEK-293T; [8]): 13% | Population Fragmented Nuclei (%) (HEK-293T; [8]): 88% | Population Healthy Nuclei (%) (HEK-293T; [8]): 10% | Population Hoechst High Intensity Objects (%) (HEK-293T; [8]): 48% | Population Membrane Permeable-Phenotype (%) (HEK-293T; [8]): 4% | Population Mitochondria Different-Phenotype (%) (HEK-293T; [8]): 1% | Population Mitotic Cells (%) (HEK-293T; [8]): 86% | Population Normal (%) (HEK-293T; [8]): 51% | Population Pyknosed Nuclei (%) (HEK-293T; [8]): 1% | Population Tubulin-Different-Phenotype (%) (HEK-293T; [8]): 3% | Total Cell Count (HEK-293T; [8]): 2734 | Population Apoptotic (%) (HEK-293T; [9]): 39% | Population Fragmented Nuclei (%) (HEK-293T; [9]): 14% | Population Healthy Nuclei (%) (HEK-293T; [9]): 78% | Population Hoechst High Intensity Objects (%) (HEK-293T; [9]): 32% | Population Membrane Permeable-Phenotype (%) (HEK-293T; [9]): 2% | Population Mitochondria Different-Phenotype (%) (HEK-293T; [9]): 17% | Population Mitotic Cells (%) (HEK-293T; [9]): 60% | Population Normal (%) (HEK-293T; [9]): 67% | Population Pyknosed Nuclei (%) (HEK-293T; [9]): 7% | Population Tubulin-Different-Phenotype (%) (HEK-293T; [9]): 17% | Total Cell Count (HEK-293T; [9]): 470 | Population Apoptotic (%) (HEK-293T; [10]): 18% | Population Fragmented Nuclei (%) (HEK-293T; [10]): 8% | Population Healthy Nuclei (%) (HEK-293T; [10]): 84% | Population Hoechst High Intensity Objects (%) (HEK-293T; [10]): 14% | Population Membrane Permeable-Phenotype (%) (HEK-293T; [10]): 7% | Population Mitochondria Different-Phenotype (%) (HEK-293T; [10]): 3% | Population Mitotic Cells (%) (HEK-293T; [10]): 81% | Population Normal (%) (HEK-293T; [10]): 85% | Population Pyknosed Nuclei (%) (HEK-293T; [10]): 6% | Population Tubulin-Different-Phenotype (%) (HEK-293T; [10]): 14% | Total Cell Count (HEK-293T; [10]): 536 | Population Apoptotic (%) (HEK-293T; [11]): 15% | Population Fragmented Nuclei (%) (HEK-293T; [11]): 82% | Population Healthy Nuclei (%) (HEK-293T; [11]): 16% | Population Hoechst High Intensity Objects (%) (HEK-293T; [11]): 43% | Population Membrane Permeable-Phenotype (%) (HEK-293T; [11]): 0% | Population Mitochondria Different-Phenotype (%) (HEK-293T; [11]): 0% | Population Mitotic Cells (%) (HEK-293T; [11]): 85% | Population Normal (%) (HEK-293T; [11]): 56% | Population Pyknosed Nuclei (%) (HEK-293T; [11]): 1% | Population Tubulin-Different-Phenotype (%) (HEK-293T; [11]): 0% | Total Cell Count (HEK-293T; [11]): 2084 | Population Apoptotic (%) (HEK-293T; [12]): 16% | Population Fragmented Nuclei (%) (HEK-293T; [12]): 84% | Population Healthy Nuclei (%) (HEK-293T; [12]): 14% | Population Hoechst High Intensity Objects (%) (HEK-293T; [12]): 52% | Population Membrane Permeable-Phenotype (%) (HEK-293T; [12]): 1% | Population Mitotic Cells (%) (HEK-293T; [12]): 83% | Population Normal (%) (HEK-293T; [12]): 47% | Population Tubulin-Different-Phenotype (%) (HEK-293T; [12]): 1% | Total Cell Count (HEK-293T; [12]): 2135 | Growth Rate (Fibroblast; 0 h, replicate number 1, timepoint 0 hours): 0 | Growth Rate (Fibroblast; 6 h, replicate number 2, timepoint 6 hours): 1
